Experimental data from ChEMBL document CHEMBL4190216, “Asymmetric 1,5-diarylpenta-1,4-dien-3-ones: Antiproliferative activity in prostate epithelial cell models and pharmacokinetic studies” (Eur J Med Chem, 2017).
pIC50: −log10 of the molar value.

How the values were obtained:
VCaP = assay: Antiproliferative activity against human VCaP cells expressing androgen receptor splice variants assessed as decrease in cell viability after 5 days by trypan blue exclusion assay; type: functional, cell-based; details: 120 h
PC-3 [1] = assay: Induction of apoptosis in human PC3 cells assessed as early apoptotic cells at 10 uM after 16 hrs by F2N12S/CYTOX AADvanced double staining-based flow cytometric method (reference value: 2%); type: functional
LNCaP [2] = assay: Antiproliferative activity against human LNCAP cells assessed as decrease in cell viability after 3 days by WST assay; type: functional, cell-based; details: 72 h
Method in brief: (§1)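 Cells were seeded at 3,200 per well. PC-3 and LNCaP were grown in RPMI-1640 and DU-145 in EMEM, each with 10% FBS and 1% penicillin/streptomycin, at 37 °C and 5% CO2. Cells were exposed for 3 days to at least five concentrations, with DMSO as vehicle control. WST-1 reagent was then added for 3 h at 37 °C and absorbance read at 430 nm. IC50 came from linear inhibition, averaged over triplicates.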

LNCaP [3] = assay: Potency index, ratio of curcumin IC50 to test compound IC50 for human LNCAP cells; type: functional
Rattus norvegicus = assay: Acute toxicity in Sprague-Dawley rat at 10 mg/kg administered via oral gavage; type: organism-based; details: in vivo
Method in brief: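 Male Sprague-Dawley rats (250–300 g, n = 4) each received a single 10 mg/kg oral gavage dose. The vehicle was 5% DMSO, 40% polyethylene glycol 400 and 55% saline. Blood was drawn from the lateral tail vein at 1, 3, 6 and 24 h for plasma drug levels. Toxicity was scored as observed deaths after dosing.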

PC-3 [4] = assay: Induction of apoptosis in human PC3 cells assessed as early apoptotic cells at 20 uM after 16 hrs by F2N12S/CYTOX AADvanced double staining-based flow cytometric method (reference value: 2%); type: functional
[5] = Plasma concentration in Sprague-Dawley rat at 10 mg/kg administered via oral gavage measured at 3 hrs by HPLC-MS/MS analysis; type: ADME, organism-based
PC-3 [6] = assay: Induction of apoptosis in human PC3 cells assessed as viable cells at 10 uM after 16 hrs by F2N12S/CYTOX AADvanced double staining-based flow cytometric method (reference value: 95%); type: functional; details: PC-3, 16 h, read-out: Activity
[7] = Plasma concentration in Sprague-Dawley rat at 10 mg/kg administered via oral gavage measured at 6 hrs by HPLC-MS/MS analysis; type: ADME, organism-based
[8] = Plasma concentration in Sprague-Dawley rat at 10 mg/kg administered via oral gavage measured after 1 day by HPLC-MS/MS analysis; type: ADME, organism-based
PC-3 [9] = assay: Potency index, ratio of curcumin IC50 to test compound IC50 for human PC3 cells; type: functional
[10] = Plasma concentration in Sprague-Dawley rat at 10 mg/kg administered via oral gavage measured at 1 hr by HPLC-MS/MS analysis; type: ADME, organism-based
[11] = AUC in Sprague-Dawley rat at 10 mg/kg administered via oral gavage by HPLC-MS/MS analysis; type: ADME, organism-based; details: in vivo
DU-145 [12] = assay: Potency index, ratio of curcumin IC50 to test compound IC50 for human DU145 cells; type: functional
[13] = Drug metabolism in human liver microsomes assessed as (1Z,4E)-5-(1-sec-butyl-1H-imidazol-2-yl)-1-hydroxy-1-(2-methyl-4-(trifluoromethyl)thiazol-5-yl)penta-1,4-dien-3-one formation at 10 mM after 60 mins by UHPLC analysis; type: ADME, microsome
Method in brief: (§2)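 Pooled human liver microsomes in potassium phosphate buffer (pH 7.4) with NADPH solutions A and B were preincubated for 5 min at 37 °C. Compound was then added from a 10 mM stock (3 μL into 300 μL total) and incubated 60 min at 37 °C. Reactions were quenched with an equal volume of methanol and centrifuged (10,000 × g, 4 min, 4 °C). Supernatant went to UHPLC–high-resolution MS for metabolite identification.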

PC-3 [14] = assay: Induction of apoptosis in human PC3 cells assessed as viable cells at 15 uM after 16 hrs by F2N12S/CYTOX AADvanced double staining-based flow cytometric method (reference value: 95%); type: functional; details: PC-3, 16 h, read-out: Activity
[15] = Cmax in Sprague-Dawley rat at 10 mg/kg administered via oral gavage by HPLC-MS/MS analysis; type: ADME, organism-based; design: dose 10 mg/kg, route oral; details: in vivo
PC-3 [16] = assay: Induction of apoptosis in human PC3 cells assessed as late apoptotic/necrotic cells at 30 uM after 16 hrs by F2N12S/CYTOX AADvanced double staining-based flow cytometric method (reference value: 3%); type: functional
PC-3 [17] = assay: Antiproliferative activity against human PC3 cells assessed as decrease in cell viability after 3 days by WST assay; type: functional, cell-based; details: PC-3, 72 h; method in brief: as §1
PC-3 [18] = assay: Induction of apoptosis in human PC3 cells assessed as early apoptotic cells at 30 uM after 16 hrs by F2N12S/CYTOX AADvanced double staining-based flow cytometric method (reference value: 2%); type: functional
DU-145 [19] = assay: Antiproliferative activity against human DU145 cells assessed as decrease in cell viability after 3 days by WST assay; type: functional, cell-based; details: DU-145, 72 h; method in brief: as §1
PC-3 [20] = assay: Induction of apoptosis in human PC3 cells assessed as early apoptotic cells at 40 uM after 16 hrs by F2N12S/CYTOX AADvanced double staining-based flow cytometric method (reference value: 2%); type: functional
[21] = Drug metabolism in human liver microsomes assessed as (1Z,4E)-1-(1-sec-butyl-1H-imidazol-2-yl)-1-hydroxy-5-(2-methyl-4-(trifluoromethyl)thiazol-5-yl)penta-1,4-dien-3-one formation at 10 mM after 60 mins by UHPLC analysis; type: ADME, microsome; method in brief: as §2
PC-3 [22] = assay: Cell cycle arrest in human PC3 cells assessed as accumulation at G0/G1 phase at 5 uM after 16 hrs by propidium iodide staining-based flow cytometric method (reference value: 51 to 52%); type: functional
PC-3 [23] = assay: Induction of apoptosis in human PC3 cells assessed as viable cells at 30 uM after 16 hrs by F2N12S/CYTOX AADvanced double staining-based flow cytometric method (reference value: 95%); type: functional; details: PC-3, 16 h, read-out: Activity
PC-3 [24] = assay: Induction of apoptosis in human PC3 cells assessed as late apoptotic/necrotic cells at 20 uM after 16 hrs by F2N12S/CYTOX AADvanced double staining-based flow cytometric method (reference value: 3%); type: functional
PC-3 [25] = assay: Induction of apoptosis in human PC3 cells assessed as late apoptotic/necrotic cells at 10 uM after 16 hrs by F2N12S/CYTOX AADvanced double staining-based flow cytometric method (reference value: 3%); type: functional
PC-3 [26] = assay: Induction of apoptosis in human PC3 cells assessed as viable cells at 40 uM after 16 hrs by F2N12S/CYTOX AADvanced double staining-based flow cytometric method (reference value: 95%); type: functional; details: PC-3, 16 h, read-out: Activity
PC-3 [27] = assay: Induction of apoptosis in human PC3 cells assessed as viable cells at 20 uM after 16 hrs by F2N12S/CYTOX AADvanced double staining-based flow cytometric method (reference value: 95%); type: functional; details: PC-3, 16 h, read-out: Activity
PC-3 [28] = assay: Cell cycle arrest in human PC3 cells assessed as accumulation at G0/G1 phase at 5 uM after 24 hrs by propidium iodide staining-based flow cytometric method (reference value: 59 to 62%); type: functional
PC-3 [29] = assay: Cell cycle arrest in human PC3 cells assessed as accumulation at G2 phase at 5 uM after 24 hrs by propidium iodide staining-based flow cytometric method (reference value: 24%); type: functional

CCC(C)n1ccnc1/C=C/C(=O)/C=C/c1sc(C)nc1C(F)(F)F (stereo unspecified)
pIC50 (VCaP): 6.46 | Activity (PC-3 [1]): 14% | pIC50 (LNCaP [2]): 6.66 | Ratio IC50 (LNCaP [3]): 62 | Activity (Rattus norvegicus): Non-Toxic | Activity (PC-3 [4]): 26% | concentration at 3 h [5]: 672 ng/mL | viability at 10 µM (PC-3 [6]): 49% | concentration at 6 h [7]: 1940 ng/mL | concentration at 24 h [8]: 230 ng/mL | Ratio IC50 (PC-3 [9]): 110 | concentration at 1 h [10]: 361 ng/mL | AUC [11]: 24700 ng·h/mL | Ratio IC50 (DU-145 [12]): 75 | Drug metabolism [13]: Metabolite_Detected | viability at 15 µM (PC-3 [14]): 54% | Cmax [15]: 5.27 µM | Activity (PC-3 [16]): 46% | pIC50 (PC-3 [17]): 6.64 | Activity (PC-3 [18]): 20% | pIC50 (DU-145 [19]): 6.46 | Activity (PC-3 [20]): 25% | Drug metabolism [21]: Metabolite_Detected | Activity (PC-3 [22]): 68% | viability at 30 µM (PC-3 [23]): 34% | Activity (PC-3 [24]): 23% | Activity (PC-3 [25]): 37% | viability at 40 µM (PC-3 [26]): 22% | viability at 20 µM (PC-3 [27]): 51% | Activity (PC-3 [28]): 66% | Activity (PC-3 [29]): 21%
